# Source: PubChem (several laboratories)
# pCIP destab = p/CIP protein destabilization. Q05BA5. F442A p/CIP-EGFP cells, EGFP fluorescence, 16 h. decrease of EGFP signal, % at 10 µM. actives 0.01% (n = 290,000). AID 1984;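 active = EGFP signal decrease of at least 30% at 10 µM or well 3 SD below plate mean, unless failing retest; inactive = the rest, including hits failing retest or dose response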
# AI-2 QS modul = modulates the Vibrio harveyi AI-2 quorum sensing system; actives 0.4% (n = 300,000); activity change, % at 7.5 µM; Vibrio harveyi JMH597 AI-2 luminescence/OD600 ratio, 9 h; stronger effect = lower value; strain lacks LuxN and CqsS sensors; 0 = neutral-control median; in the data active = activity change below about -75%, passing the limit was not always enough; inconclusive = no clear call, values can overlap the other calls;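 also: luminescence divided by OD600 gain over 9 h not by final OD600 alone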
# UBC13 polyUb = blocks human UBC13 polyubiquitin chain formation; actives 0.47% (n = 330,000); TR-FRET; P61088; inhibition, % at 20 µM; AID 485273; in the data active = inhibition above about 45%, passing the limit was not always enough; inconclusive = no clear call, values can overlap the other calls
# Target sequence (P61088 whole entry, looked up): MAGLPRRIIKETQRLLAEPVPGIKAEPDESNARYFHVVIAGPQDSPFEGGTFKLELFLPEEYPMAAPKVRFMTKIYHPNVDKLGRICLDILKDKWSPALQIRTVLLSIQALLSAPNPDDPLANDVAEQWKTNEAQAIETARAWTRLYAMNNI
# T cruzi repl = blocks replication of Trypanosoma cruzi; T. cruzi beta-gal in NIH3T3, luminescence, 90 h; inhibition, % (concentration not given with the values); actives 1.4% (n = 300,000); AID 1885;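 active = mean inhibition across valid replicates above about 55%, limit read from the data; inconclusive = mean below that limit but half or more replicates reach it; inactive = mean below it, under half of replicates reach it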;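 also: signal also drops with host cell toxicity which is not excluded here; 0% = plate median of DMSO wells and 100% = zero luminescence signal; higher percent means less beta-gal luminescence so fewer parasites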
#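 Read-out: Parasite load inhibition, % | Test system: Mouse NIH/3T3 fibroblasts infected with β-gal-expressing T. cruzi Tulahuen C4 | Amount: 5,000 cells/well | Medium: DMEM, 2% fetal bovine serum | Signal: GalScreen β-gal luminescence, detergent lysis, 60 min | Timing: 3 h attach, ≥90 h co-culture | Also added: Tulahuen C4 trypomastigotes, 5000/well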
# PP1 inh = PP1-alpha (human) inhibition in PP5 counter-screen; actives 0.9% (n = 320,000); P62136; purified PP1alpha, OMFP fluorescence; inhibition, % at 6.7 µM;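 active = inhibition above the mean inhibition of all tested compounds plus 3 SD, computed separately for each screening campaign, cut at about 15% in these data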
# Target sequence (P62136 whole entry, looked up): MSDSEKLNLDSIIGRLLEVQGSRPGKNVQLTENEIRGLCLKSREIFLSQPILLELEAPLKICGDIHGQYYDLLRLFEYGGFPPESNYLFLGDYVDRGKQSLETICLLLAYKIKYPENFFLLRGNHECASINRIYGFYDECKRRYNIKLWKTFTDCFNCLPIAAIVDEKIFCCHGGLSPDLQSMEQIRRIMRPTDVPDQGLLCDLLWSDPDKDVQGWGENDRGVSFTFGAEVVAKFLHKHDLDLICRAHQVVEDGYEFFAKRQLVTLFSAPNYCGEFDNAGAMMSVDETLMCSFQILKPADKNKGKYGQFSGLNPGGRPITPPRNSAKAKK
# PP1 inh confirm = confirmation of human PP1 phosphatase inhibitors | shares compounds with PP1 inh | purified PP1alpha, OMFP substrate fluorescence | inhibition, % at 6.7 µM | actives 52% (n = 1,900) | AID 2358;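 active = mean PP1 inhibition above a set limit taken from the earlier primary screen, cut at about 15% in these data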
# PP5 inh counter = PP5 phosphatase inhibition, counter-screen for PP1 inhibitors | shares compounds with PP1 inh | purified PP5c, OMFP fluorescence | inhibition, % at 6.7 µM | actives 4% (n = 1,900);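 active = mean PP5 inhibition over triplicate wells above about 9.5% taken from the earlier PP1 screen, limit read from the data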
# Casp3 counter = inhibits human caspase-3 in UBC13 counter-screen | Recombinant caspase-3, Caspase-Glo 3/7 luminescence, 60 min | AID 488856 | inhibition, % at 20 µM | shares compounds with UBC13 polyUb | actives 4% (n = 1,400);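 active = mean inhibition across replicates above about 26%, limit read from the data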;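 also: plate controls were DMSO with caspase-3 for no effect and DMSO wells lacking enzyme for full effect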
# UBC13 conf = human UBC13 polyubiquitin inhibition, confirmed; shares compounds with UBC13 polyUb; UBC13 polyubiquitination, TR-FRET, biochemical; inhibition, % at 10 µM; actives 68% (n = 1,400); AID 488859; in the data active = inhibition above about 45%; inconclusive = no clear call, values can overlap the other calls
# Numbers without * were called inactive; ? = inconclusive; . = no result shown. Shown are actives, neighbours in structure and some others; about 2.8% of the full set was active somewhere.
SMILES,pCIP destab,AI-2 QS modul,UBC13 polyUb,T cruzi repl,PP1 inh,PP1 inh confirm,PP5 inh counter,Casp3 counter,UBC13 conf
Clc1ccc(CSc2nnc(-c3ccncc3)o2)cc1,-10,-70,2,11,3,.,.,.,.
CCn1c(SCC(=O)NCC2CCCO2)nnc1-c1ccc(Cl)cc1 (stereo unspecified),0,9,9,3,-6,.,.,.,.
Cn1cnnc1SCC(=O)NC1CCCN(Cc2ccc(Cl)cc2)C1 (stereo unspecified),-10,13,-3,25,-2,.,.,.,.
Nc1nc(N)c2cc(Sc3ccc4ccccc4c3)ccc2n1,-19,4,50*,58*,23*,11,0,3,37
C#CCOCCOCCOCCNc1nc(N2CCN(C(=O)[C@H]([C@@H](C)CC)n3cc([C@@H](N)Cc4ccc(O)cc4)nn3)CC2)nc(N2CCN(C(=O)[C@H](Cc3cc4ccccc4[nH]3)n3cc([C@@H](N)CC(C)C)nn3)CC2)n1,.,.,87*,.,28*,-13,-4,-4,61*
C=CCn1c(=NC(=O)c2sc3ccccc3c2Cl)sc2cc(S(N)(=O)=O)ccc21,-5,15,3,35,11,.,.,.,.
CNC[C@H](Cc1ccccc1)NC[C@@H](Cc1cccc2ccccc12)NCCc1ccc(C)cc1,-10,0,96*,48,20*,-6,1,-3,90*
C#CCOCCOCCOCCNc1nc(N2CCN(C(=O)[C@H]([C@@H](C)CC)n3cc([C@@H](N)CC(C)C)nn3)CC2)nc(N2CCN(C(=O)[C@H](Cc3cc4ccccc4[nH]3)n3cc([C@@H](N)Cc4ccc(O)cc4)nn3)CC2)n1,-5,31,74*,-12,25*,-15,6,2,66*
Cc1ccc(NC(=O)c2ccc3ccccc3n2)cc1S(=O)(=O)N1CCOCC1,-3,13,-4,10,-2,.,.,.,.
O=C(COC(=O)c1ccc(F)cc1F)NCCNC(=O)COC(=O)c1ccc(F)cc1F,-14,19,10,-6,-4,.,.,.,.
COCCNC(=O)CCc1nnc(Cc2ccc(-c3ccccc3)cc2)o1,8,7,17,-6,-2,.,.,.,.
NC1=NC[C@H](CC2CCCCC2)N1CCc1cc(C(F)(F)F)cc(C(F)(F)F)c1,-12,13,97*,30,18*,-2,3,-1,98*
Cc1cc(N2CCN(C)CC2)nc2ccc(NC(=S)N3CCCCCC3)cc12,1,2,14,32,-5,.,.,.,.
CC(C)(C)c1cc(NCCCn2ccnc2)n2ncc(-c3ccc(Cl)cc3)c2n1,4,21,52*,58*,38*,39*,4,0,77*
CCn1c(=O)cc(SCC(=O)N2CCN(C3CCCCC3)CC2)c2ccccc21,1,45,79*,28,30*,0,3,-2,?
CCOC(=O)C1=C(c2ccccc2)NC(N)=NC1c1ccc(OCc2ccc(Cl)cc2)c(OC)c1 (stereo unspecified),-7,26,49*,21,25*,29*,0,6,87*
CCCCCCCCCCCCCCCC[N+](C)(C)CCN(Cc1ccc(OC)cc1)c1ncccn1,.,.,119*,.,69*,35*,7,0,124*
Cc1ccc(C(=O)N/C(=C\c2cccs2)C(=O)NCCCN2CCOCC2)cc1,-12,14,5,-7,-3,.,.,.,.
CNC1(C)[C@H]2CC[C@H](C2)C1(C)C (stereo partly specified),.,.,5,.,.,.,.,.,.
Cc1cc(C(C)(C)CC(C)(C)C)ccc1OCCOCC[N+](C)(C)Cc1ccccc1,.,.,100*,.,30*,7,3,-2,105*
